# Only some compounds are listed: those with a hit (about 3.4% of all), similar ones and a draw of the others.
# PKD1 kinase inh: blocks activity of human protein kinase D1; Q15139; actives 0.056% (n = 200,000); inhibition, % (no concentration beside the values); AID 797; PKD1 kinase fluorescence polarization assay; in the data active = inhibition above about 50%
# DTT redox prof: compounds producing H2O2 with reducing agent – biochemical, NIH compound library profiling, artefact control for MLSCN library redox annotation, primary screen; DTT-dependent redox cycling H2O2, phenol red/HRP absorbance; 100% = 100 µM peroxide control, 0% = buffer; activation, % at 10 µM; actives 0.03% (n = 200,000);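 active = activation of at least 50% relative to the plate's high and low controls in the primary single-dose screen; inactive = activation below 50%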;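 also: compound incubated with DTT at 0.8 mM final as the reducing agent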
# MDM2 E3 inh: inhibitors of human Mdm2 E3 ubiquitin ligase; cell-based MDM2 ubiquitination luciferase reporter, 2 h; 0 = plate control, 100 = twice control, blank-subtracted; actives 0.11% (n = 210,000); AID 1230; Q00987; signal enhancement, % at 5 µM;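 active = signal enhancement of 30% or more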;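 also: luminescence tracks abundance of the self-degrading MDM2-luciferase fusion protein; higher signal means inhibition of MDM2 E3 ligase activity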
# Target sequence (Q00987 whole entry, looked up, the tested form may be a part): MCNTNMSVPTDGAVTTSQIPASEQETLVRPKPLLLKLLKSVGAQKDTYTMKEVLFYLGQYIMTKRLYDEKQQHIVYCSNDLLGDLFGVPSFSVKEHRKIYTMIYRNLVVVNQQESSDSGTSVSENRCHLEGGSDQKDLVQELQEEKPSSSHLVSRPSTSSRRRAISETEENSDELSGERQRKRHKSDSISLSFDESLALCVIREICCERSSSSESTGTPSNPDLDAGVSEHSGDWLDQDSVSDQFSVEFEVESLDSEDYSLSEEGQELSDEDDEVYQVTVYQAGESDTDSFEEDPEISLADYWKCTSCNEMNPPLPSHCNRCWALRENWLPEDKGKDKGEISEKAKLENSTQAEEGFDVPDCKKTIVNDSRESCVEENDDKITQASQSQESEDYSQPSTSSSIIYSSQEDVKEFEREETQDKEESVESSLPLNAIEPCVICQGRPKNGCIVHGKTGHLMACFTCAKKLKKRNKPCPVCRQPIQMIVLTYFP
#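 Assay system: stable mammalian line carrying autodegrading MDM2–luciferase fusion reporter; amount: 2000 cells seeded into each well; buffer or medium: DMEM; benchmarks: plate control and blank wells; signal: luciferase luminescence; timing: 2 h compound exposure at 37 °C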
# KCC2 mod: modulates chloride dependent transport by human KCC2. Q9H2X9. KCC2 cells, thallium flux FluoZin-2 fluorescence. B-score of Tl+ flux slope (higher = more flux/activation; lower = inhibition) at 10 µM. actives 2.2% (n = 190,000). AID 1456;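 active = thallium flux slope and its plate-corrected score both differing from the plate sample mean at a set confidence after two filtering rounds, in either direction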;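 also: slope of fluorescence scaled to starting intensity during 10 to 20 s after thallium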
# ROMK primary: modulates human ROMK potassium channel activity. P48048. Tet-inducible ROMK, thallium flux fluorescence; actives lie on both sides. B-score at 10 µM. actives 2% (n = 130,000). AID 1918;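 active = signal ratio slope over the read window, or its plate-corrected B-score, at least 3 SD from the plate mean, either direction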;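 also: B-score of the F/F0 ratio slope over 7 to 12 s after thallium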
# p97 inhibitor: inhibitors of human p97 ATPase | recombinant p97 ATPase, Kinase-Glo ATP luminescence, 3 h | inhibition, % at 8 µM | actives 0.42% (n = 220,000); in the data active = inhibition above about 15%;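 also: 0% = DMSO vehicle and 100% = wells lacking enzyme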
# KCC2 secondary: confirmation of human KCC2 transport modulators; shares compounds with KCC2 mod; HEK293-KCC2, thallium flux, FluoZin2 fluorescence; stronger effect = higher value; normalised thallium flux (F/F0 slope) at 10 µM; actives 15% (n = 3,700); AID 1713;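 active = thallium flux slope above the same plate's solvent-only control mean plus 3 SD; inconclusive = the two replicate wells disagree; inactive = no significant difference from solvent-only control wells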
# KCC2 bumet counter: thallium flux despite bumetanide block in KCC2 cells, secondary assay 3 | shares compounds with KCC2 mod | HEK293-KCC2 + bumetanide/ouabain, thallium flux FluoZin2; stronger effect = higher value | normalized thallium flux at 10 µM | actives 49% (n = 3,700) | AID 1714;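 active = thallium entry rate above the same plate's blocked-transporter control wells by more than 3 SD; inconclusive = the two repeat wells disagree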;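 also: raw slope of fluorescence over initial fluorescence between 10 and 20 s after thallium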
# KCC2 secondary2: KCC2 (human) modulation, second secondary assay | HEK293-KCC2, thallium flux FluoZin2 fluorescence; actives lie on both sides; F/F0 rise rate, 10–20 s post-thallium | actives 23% (n = 3,700) | shares compounds with KCC2 mod | normalized thallium flux at 10 µM;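 active = thallium flux slope more than 3 SD above or below the plate's solvent-only control mean, mostly below; inconclusive = the two repeat wells disagreed; inactive = no significant shift from solvent-only controls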;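 also: raw slope with 0.1% DMSO as baseline and bumetanide as block control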
# HEK counter1: counter-screen for KCC2 modulators: effect in parental HEK293 cells; actives 46% (n = 3,700); thallium flux FluoZin2, ouabain; baseline-ratio fluorescence slope, 10–20 s after thallium; thallium flux rate (normalised fluorescence) at 10 µM; shares compounds with KCC2 mod;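 active = thallium flux rate significantly above the same plate's solvent-only control wells, beyond their mean plus 3 SD; inconclusive = the two replicate wells gave conflicting results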
# KCC2 retest ouab: KCC2 (human) modulation, ouabain retest; HEK293-KCC2, thallium flux FluoZin2 fluorescence; bidirectional: low = inhibitor, high = activator; actives 48% (n = 3,700); shares compounds with KCC2 mod; raw Tl+ flux slope (below DMSO = inhibition, above = activation) at 10 µM; AID 1717;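 active = thallium flux slope beyond 3 SD from same-plate DMSO control mean in most replicates, usually higher, sometimes lower; inconclusive = repeat tests gave conflicting results; inactive = no significant difference from controls in most replicates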;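 also: slope of initial-normalized fluorescence between seconds 10 and 20 after thallium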
# HEK counter2: acts in parental HEK cells, second KCC2 counter-screen; shares compounds with KCC2 mod; HEK293 parental, thallium flux FluoZin-2 fluorescence slope; thallium flux slope at 10 µM; actives 33% (n = 3,700); AID 1718;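 active = thallium flux slope above the same plate's solvent-control mean plus 3 SD in both duplicate wells; inconclusive = duplicate wells that disagreed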;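 also: run without ouabain in cells lacking the KCC2 cotransporter; slope of fluorescence scaled to its starting value between 10 and 20 s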
# * = called active by the depositor; i = inactive; ? = inconclusive; . = not tested or not shown.
SMILES,PKD1 kinase inh,DTT redox prof,MDM2 E3 inh,KCC2 mod,ROMK primary,p97 inhibitor,KCC2 secondary,KCC2 bumet counter,KCC2 secondary2,HEK counter1,KCC2 retest ouab,HEK counter2
CCCCC(c1nnnn1Cc1ccco1)N1CCN(c2nc3ccccc3s2)CC1 (centres undefined),12.5,0.9,-6.1,-6.93*,-0.665,-0.6,0.00918,0.00634,?,0.00668,0.0152*,0.0106
COCCCNS(=O)(=O)c1ccc2c(c1)CCN2C(C)=O,-12.4,-0.1,-7.0,.,-0.125,-4.4,.,.,.,.,.,.
CC12CC(NC(=O)N1c1cccc(C(=O)NCc3ccccc3)c1)c1ccccc1O2 (centres undefined),5.3,0.8,2.1,.,.,-5.5,0.00719,?,0.0303,0.00737,0.0195,0.0115
N#CC1(C#N)[C@@H](C(=O)C23CC4CC(CC(C4)C2)C3)C12CCOCC2,-4.2,0.3,-1.9,-0.127,0.876,0.9,.,.,.,.,.,.
O=C(NNC1=Nc2ccccc2SC1)c1ccc(Cl)cc1,.,.,-10.7,5.55*,-2.41,4.5,0.0176,0.0112*,0.0311,0.00967*,0.0183,?
Cc1ccc(OCC(=O)NNC(=S)NC(=O)C(C)(C)C)c(Br)c1,0.8,0.8,-9.0,49.9*,-4.05,4.1,0.0253*,0.098*,?,0.0683*,0.065*,0.0243*
Cc1ccc(NC(=O)CN2C(=O)CN(C)C2=O)cc1S(=O)(=O)N1CCCCC1,-5.4,-0.9,-2.8,-0.448,-0.462,-2.9,.,.,.,.,.,.
CN1/C(=C\C=O)C(C)(C)c2ccccc21,5.8,-0.4,-6.1,0.206,0.435,-2.1,.,.,.,.,.,.
CC(=O)Nc1ccc(NC(=O)Cn2c(-c3ccc(F)cc3)cnc2SCC(=O)Nc2c(C)cccc2C)cc1,-5.4,-3.4,3.0,0.864,.,0.5,.,.,.,.,.,.
C=C1CCN(C(C)C(=O)OC)S(=O)(=O)c2ccccc21 (centres undefined),.,.,8.6,-0.728,.,.,.,.,.,.,.,.
Cc1ccccc1NC(=O)C1CCN(C2=NS(=O)(=O)c3ccccc32)CC1,0.0,-0.5,-3.1,1.11,-1.18,2.6,.,.,.,.,.,.
COc1ccc2c3c(c(=O)oc2c1OCC(=O)O)CCCC3,-2.6,-0.8,-3.1,i,.,4.4,.,.,.,.,.,.
C=CCc1cccc2cc(C(=O)Nc3cccc(C(=O)O)c3)c(=O)oc12,.,.,.,-0.773,.,4.0,.,.,.,.,.,.
CCn1c(SCc2nc(-c3ccccc3)no2)nnc1-c1cccs1,2.2,0.2,-11.1,.,-0.0867,-5.8,0.00836,0.00449,0.0308,0.00699,0.0158*,?
N#Cc1nc(-c2cccs2)oc1N1CCN(Cc2ccccc2)CC1,2.5,2.2,-0.1,.,-0.0222,-7.1,0.0177,?,0.0228*,0.00711,0.0139,0.01
CC12CCC(C(=O)Nc3nccs3)(OC1=O)C2(C)C (centres undefined),-2.8,2.1,0.2,0.0819,.,-0.6,.,.,.,.,.,.
O=C(NC(=S)Nc1nc(-c2cccc([N+](=O)[O-])c2)cs1)c1ccccc1Cl,-9.4,-0.8,-1.1,4.8*,-0.726,0.2,0.00726,0.00793*,0.0305,0.0123*,0.0238*,0.0139*

# Assay outcomes as filed in PubChem.
